APOBEC3A inh = human APOBEC3A DNA deaminase inhibition; inhibition, % at 20 µM; recombinant A3A, FAM/TAMRA ssDNA deamination fluorescence; 330,000 compounds, 0.41% hits; AID 493011; P31941;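 active means at least 40% inhibition at 20 µM here, with at most 30% in a related deaminase screen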;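 further: plate controls were A3A with DMSO for no effect and wells lacking A3A enzyme for full effect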
Target sequence (P31941 whole entry, looked up): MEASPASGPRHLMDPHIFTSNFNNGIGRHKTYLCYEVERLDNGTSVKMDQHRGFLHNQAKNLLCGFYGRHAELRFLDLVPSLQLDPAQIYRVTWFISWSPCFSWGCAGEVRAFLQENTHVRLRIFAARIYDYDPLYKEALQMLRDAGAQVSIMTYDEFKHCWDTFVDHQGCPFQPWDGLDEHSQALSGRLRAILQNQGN
LANA DNA inh = blocks KSHV LANA C-terminal domain binding to DNA; inhibition, % at 9 µM; 340,000 compounds, 0.078% hits; MBP-C-LANA/FAM-LBS DNA binding, fluorescence polarization;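 active means highest replicate inhibition at or above 60% at 9 µM, even if other replicates fall short; inactive means all replicates below 60% inhibition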;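 further: 0% = neutral control wells and 100% = 4 µM acridine orange control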
A3G deaminase = blocks human APOBEC3G single-stranded DNA deamination. AID 493012. Q9HC16. inhibition, % at 20 µM. recombinant A3G, ssDNA deamination FAM/TAMRA fluorescence. 330,000 compounds, 0.28% hits;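 active means inhibition of at least 40% at 20 µM, with no more than 30% in the related APOBEC3A deaminase screen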;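 further: plate controls were DMSO wells with A3G for no effect and wells lacking A3G enzyme for full effect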
Target sequence (Q9HC16 whole entry, looked up): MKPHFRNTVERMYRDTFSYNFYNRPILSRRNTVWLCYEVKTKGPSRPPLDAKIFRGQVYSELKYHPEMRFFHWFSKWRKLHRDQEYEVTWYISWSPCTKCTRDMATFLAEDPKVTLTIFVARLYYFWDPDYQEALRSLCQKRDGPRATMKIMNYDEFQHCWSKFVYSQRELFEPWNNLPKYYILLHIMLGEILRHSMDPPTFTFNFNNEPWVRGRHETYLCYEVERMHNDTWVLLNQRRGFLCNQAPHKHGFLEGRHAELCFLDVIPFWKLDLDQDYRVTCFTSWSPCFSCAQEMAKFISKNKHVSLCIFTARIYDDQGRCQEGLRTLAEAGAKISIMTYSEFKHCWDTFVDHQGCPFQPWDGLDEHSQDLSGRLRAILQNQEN
Keap1 Nrf2 FP = Keap1-Nrf2 (human) interaction inhibition; Keap1 Kelch-Nrf2 peptide fluorescence polarization, 1536-well; inhibition, % at 9.4 µM; Q14145; 340,000 compounds, 0.15% hits; AID 504523; in the data active means inhibition above about 12%;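 further: human Keap1 Kelch domain with fluorescein labeled Nrf2 9mer peptide probe; 0% = neutral control wells and 100% = peptide positive control; higher means more block of Keap1 binding to Nrf2 peptide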
CAL PDZ FP-1 = blocks peptide binding to human CAL PDZ domain. 330,000 compounds, 0.02% hits. purified CAL PDZ, TMR-peptide fluorescence polarization, 1 h. AID 504414. Q9HD26. inhibition, % at 20 µM;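 active means highest replicate inhibition of at least 40%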;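 further: plate controls were DMSO neutral control wells for no effect and unlabeled competitor peptide control wells for full effect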
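System: purified tagged CAL PDZ domain construct (CerCALP). Schedule: 1 h incubation at room temperature before polarization reading. Medium: 25 mM sodium phosphate pH 7.4, 150 mM NaCl, TCEP, IgG, Thesit. Read-out: percent inhibition from loss of millipolarization. Measured by: FP readout, S and P plane fluorescence. Probe or stimulus: fluorescent TMR peptide probe.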
CAL PDZ FP-2 = inhibitors of human CAL PDZ peptide binding; Q9HD26; purified CAL PDZ, TMR-peptide fluorescence polarization, 1 h; inhibition, % at 24.9 µM; 300,000 compounds, 0.92% hits; AID 602252;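 active means mean inhibition of at least 30% with at least half of replicates also reaching 30%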;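 further: 0% = DMSO neutral control and 100% = excess unlabeled competitor peptide PRC23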
Starred values were filed as active, the others as inactive; · = no result shown. Only some compounds are listed: those with a hit (about 1.7% of all), similar ones and a draw of the others.

SMILES	APOBEC3A inh	LANA DNA inh	A3G deaminase	Keap1 Nrf2 FP	CAL PDZ FP-1	CAL PDZ FP-2
COC(=O)c1cc(CNC(=O)c2ccccc2OCc2c(C)noc2C)ccc1OC	-5	1	1	0	-3	0
O=C(O)c1cccc(Cn2c(Cl)c(/C=N/NC(=O)c3cc4ccccc4cc3O)sc2=O)c1	4	20	-1	-1	·	47*
CCCCN(C(=O)COC(=O)c1ccc(C=O)cc1)c1c(N)n(CCC)c(=O)[nH]c1=O	0	-1	-5	1	0	-5
CCN1CSC(=S)N(Cc2ccccc2)C1	-2	-1	-6	-2	-3	-3
Cc1cc(C(=O)NCCCN2CCN(C3CCCCC3)CC2)n(-c2ccccc2)n1	43*	-1	-6	2	0	-4
O=[N+]([O-])c1ccc(SCc2ccco2)cc1N1CCOCC1	0	-2	-4	-4	-1	45*
Cc1ccc(/C=N/N=C2/NC(=O)C(CC(=O)N3CCOCC3)S2)cc1 (centres undefined)	-3	1	-2	2	-1	1
C=CCN1C(=O)c2ccc(C(=O)N(C)CC(=O)Nc3cccc(F)c3)cc2C1=O	3	0	-5	-2	-3	2
COc1ccc(C(=O)NCC(=O)OCC(=O)NC2CCCCCC2)cc1OC	-3	2	-7	-1	1	-5
C=CCC(C#Cc1ccccc1)N(C)C (centres undefined)	-6	-1	2	1	-1	87*
Cc1ccc(CNS(=O)(=O)c2c(C(=O)N3CCCCCC3)c(C)n(C)c2C)cc1	-4	-1	-7	-2	-1	76*
COc1ccccc1N1CCN(C2CCCN(C(=O)CCC(C)=O)C2)CC1 (centres undefined)	4	-3	0	-1	-1	-4
COc1ccc(OC)c(C2=NS(=O)(=O)N(C)C(C(=O)Nc3ccc(C(C)=O)cc3)=C2)c1	-5	-1	-8	0	0	54*
CN(Cc1cnccn1)Cc1nc(Cc2ccccc2Cl)no1	-1	0	-12	1	-1	-6
O=C(O)CC(CNC(=O)C1CCCN1C(=O)OCc1ccccc1)c1ccccc1 (centres undefined)	-2	0	-8	4	·	74*
CC1CCCCC12NC(=O)N(CC(=O)N1CCN(C(=O)c3cccs3)CC1)C2=O (centres undefined)	2	2	-4	-5	1	5
CC(C)CC(=O)Nc1nnc(CSCc2ccc(F)cc2)s1	-3	75*	-9	-2	-1	·
COc1ccc(C(N)=O)c(OCC(=O)Nc2cc(C)on2)c1	0	-2	1	-4	0	39*
O=C1CCN2C=Nc3cccc4ccc1c2c34	-6	152*	-14	140*	-1	-1
COc1cccc2cc(C(=O)N(Cc3ccccc3)CC3CCCO3)c(=O)oc12 (centres undefined)	2	3	-1	0	-1	43*
c1ccc2nc(N3CCCC3)c(N3CCCC3)nc2c1	2	-1	1	1	-2	-1
COc1ccccc1OCC(=O)NCCS(=O)(=O)N1CCN(c2ccc(F)cc2)CC1	-3	0	-2	-3	0	54*
O=C(Nc1ccc(F)cc1)C1CCCN1S(=O)(=O)c1cccc2nsnc12 (centres undefined)	1	1	-5	-1	0	128*
N#Cc1cccc2c1-c1ccccc1/C2=N/NC(N)=S	-1	1	1	-3	0	56*
CC(C)(C)OC(=O)NC1CCN(S(=O)(=O)c2ccc3c(c2)OCCO3)CC1	0	-3	2	1	0	4
SMILES	APOBEC3A inh	LANA DNA inh	A3G deaminase	Keap1 Nrf2 FP	CAL PDZ FP-1	CAL PDZ FP-2
COc1cccc(NC(=O)C(NC2CCCC2)c2ccccc2)c1 (centres undefined)	-17	0	-8	1	0	-3
COc1cccc(CNC(=O)CCC2CCCN(C(=O)C3CCOCC3)C2)c1 (centres undefined)	-2	0	-11	-4	0	2
COc1ccc(S(=O)(=O)Nc2nnc(CC(C)(C)C)s2)cc1	27	-2	-12	-4	0	7
CN1C(=O)c2ccccc2C(C(=O)O)C1c1cn(C)c2ccccc12 (centres undefined)	-2	2	-3	2	·	41*
CN(C(=O)COC(=O)c1ccc(Cl)cc1N)C1CCCCC1	1	1	-4	-5	0	34*
CCCCn1c(SCC(=O)N(C)C2CCS(=O)(=O)C2)nc2cc(S(N)(=O)=O)ccc21 (centres undefined)	0	0	-3	2	0	53*
N#Cc1c(C(F)(F)F)cc(-c2ccccc2)[nH]c1=O	3	1	0	-3	-2	36*
O=c1oc(C2(O)CCCCC2)cc2ccc(/C=C/c3ccc(F)cc3)cc12	2	10	-1	4	-2	-5
O=C(CNC(=O)c1ccc(-c2ccccc2)cc1)Nc1cccc(CO)c1	-7	0	-4	0	0	-4
COC(=O)[C@H](CCSC)NC(=O)Cn1cc(C)c(=O)[nH]c1=O	·	0	·	-9	1	0
CCOCCc1nnc(NC(=O)CS(=O)(=O)c2ccc(C)cc2)s1	-5	1	-10	-12	0	93*
O=C(Nc1ccc(Br)c(Cl)c1)c1ccco1	-3	0	-4	-1	·	46*
O=C(O)C(NC(=O)C1CCCN1C(=O)OCc1ccccc1)c1ccccc1 (centres undefined)	-2	0	-3	0	0	-2
COc1ccc(NC(=O)COC(=O)COc2cccc(Br)c2)cc1OC	4	0	-5	-2	11	36*
C[C@H](CO)N1C[C@H](C)[C@@H](CN(C)Cc2ccncc2)Oc2c(NC(=O)Cc3ccccc3)cccc2C1=O	-3	0	-8	-1	0	2
Cc1cccc(C(=O)N[C@H](C(=O)Nc2ccc3c(c2)OCO3)C(C)C)c1	0	-1	-2	1	0	2
CNC(=O)c1cn2c3c(ccc(Cl)c3c1=O)OC(C)C2 (centres undefined)	·	3	·	4	0	-2
N#Cc1c(NCc2ccccc2)ccnc1Cl	-2	1	-6	-2	-1	40*
Cc1ccc2[nH]c(O)c(N=NC(=O)CCc3ccccc3)c2c1Br	1	-1	-1	-1	-1	·
COc1ccc(C2CC(c3ccccc3OC(C)=O)=NN2C(=O)/C=C/c2ccccc2)cc1 (centres undefined)	-1	1	-5	-1	-1	52*
